The source made the active and inactive calls. No cut-off for these calls is given here.

Data set [1] concerns MDA-MB-468. Briefly: Growth inhibition of human MDA-MB-468 cells after 72 hrs by CellTiter-Blue assay. The format is functional. To be noted: MDA-MB-468, 72 h. (The colour change of resazurin is a common sign of viable cells or microbes.)
The subject of data set [2] is MDA-MB-231. Briefly: Growth inhibition of human MDA-MB-231 cells after 72 hrs by CellTiter-Blue assay. To be noted: MDA-MB-231, 72 h. The class given is functional.
Data set [3] concerns the target T1, NAD-dependent protein deacetylase sirtuin-2 (Homo sapiens) (UniProt Q8IXJ6).
T1 sequence (whole entry): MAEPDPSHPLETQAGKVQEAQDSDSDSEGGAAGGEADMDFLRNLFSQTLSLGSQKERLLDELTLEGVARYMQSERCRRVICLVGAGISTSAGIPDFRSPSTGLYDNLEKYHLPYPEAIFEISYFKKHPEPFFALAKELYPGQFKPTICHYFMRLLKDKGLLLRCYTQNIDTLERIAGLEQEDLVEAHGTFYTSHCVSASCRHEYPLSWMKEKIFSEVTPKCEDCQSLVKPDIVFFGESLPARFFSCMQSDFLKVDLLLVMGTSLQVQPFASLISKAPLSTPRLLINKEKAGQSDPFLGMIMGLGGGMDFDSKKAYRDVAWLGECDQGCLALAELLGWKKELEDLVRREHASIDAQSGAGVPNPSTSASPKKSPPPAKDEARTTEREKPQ
The experiment in a line: Inhibition of SIRT2 in human HCT116 cells assessed as increase in alpha-tubulin acetylation at 50 uM incubated for 6 hrs by DAPI staining-based laser scanning confocal microscopic analysis. The class given is cell-based. Put shortly: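 HCT116 cells were seeded at 400 000 on poly-D-lysine-coated glass-bottom dishes and grown 24 h. Cells were treated with DMSO or inhibitor for 6 h at 37 °C, fixed in ice-cold methanol, and blocked in TBS/0.1% Triton X-100/5% BSA. They were stained with anti-acetyl α-tubulin (1:100, overnight, 4 °C), then Cy3 anti-mouse, and mounted with DAPI. Imaging was by confocal microscopy.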

A short description of data set [4]: Toxicity in NSG mouse xenografted with human HCT116 cells harboring KRAS G13D mutant assessed as body weight loss at 100 mg/kg, ip administered daily for 12 days measured during compound dosing. The class given is organism-based. The conditions noted are these: in vivo, 288 h. Background: A xenograft is tissue or cells of one species grown in another, often human tumour cells in immunodeficient mice.

The subject of data set [5] is HCT-116. The experiment in a line: Growth inhibition of human HCT116 cells after 72 hrs by CellTiter-Blue assay. The format is functional. To be noted: HCT-116, 72 h.
The subject of data set [6] is MCF7. The experiment in a line: Growth inhibition of human MCF7 cells after 72 hrs by CellTiter-Blue assay. The format is functional. The conditions noted are these: MCF7, 72 h.
The target in data set [7] is T2, NAD-dependent protein deacetylase sirtuin-2 (Homo sapiens, UniProt Q8IXJ6).
T2 sequence (Q8IXJ6 whole entry): T1 sequence (whole entry)
Briefly: Inhibition of recombinant human N-terminal His6-tagged/SUMO-fused SIRT2 (38 to 356 residues) expressed in Escherichia coli BL21 assessed as reduction in deacetylase activity using acetylated H3K9 as substrate preincubated for 15 mins followed by substrate addition and measured after 6 mins by UV-HPLC analysis.

Data set [8] can be described thus: Toxicity in NSG mouse xenografted with human HCT116 cells harboring KRAS G13D mutant assessed as body weight loss at 100 mg/kg, ip administered daily for 12 days measured during compound dosing. To be noted: in vivo, 288 h.
The subject of data set [9] is BXPC-3. The experiment in a line: Growth inhibition of human BxPC3 cells after 72 hrs by CellTiter-Blue assay. The class given is functional. The conditions noted are these: BXPC-3, 72 h.
Data set [10] deals with T3, NAD-dependent protein deacetylase sirtuin-1 (Homo sapiens) (UniProt Q96EB6).
T3 sequence (whole entry): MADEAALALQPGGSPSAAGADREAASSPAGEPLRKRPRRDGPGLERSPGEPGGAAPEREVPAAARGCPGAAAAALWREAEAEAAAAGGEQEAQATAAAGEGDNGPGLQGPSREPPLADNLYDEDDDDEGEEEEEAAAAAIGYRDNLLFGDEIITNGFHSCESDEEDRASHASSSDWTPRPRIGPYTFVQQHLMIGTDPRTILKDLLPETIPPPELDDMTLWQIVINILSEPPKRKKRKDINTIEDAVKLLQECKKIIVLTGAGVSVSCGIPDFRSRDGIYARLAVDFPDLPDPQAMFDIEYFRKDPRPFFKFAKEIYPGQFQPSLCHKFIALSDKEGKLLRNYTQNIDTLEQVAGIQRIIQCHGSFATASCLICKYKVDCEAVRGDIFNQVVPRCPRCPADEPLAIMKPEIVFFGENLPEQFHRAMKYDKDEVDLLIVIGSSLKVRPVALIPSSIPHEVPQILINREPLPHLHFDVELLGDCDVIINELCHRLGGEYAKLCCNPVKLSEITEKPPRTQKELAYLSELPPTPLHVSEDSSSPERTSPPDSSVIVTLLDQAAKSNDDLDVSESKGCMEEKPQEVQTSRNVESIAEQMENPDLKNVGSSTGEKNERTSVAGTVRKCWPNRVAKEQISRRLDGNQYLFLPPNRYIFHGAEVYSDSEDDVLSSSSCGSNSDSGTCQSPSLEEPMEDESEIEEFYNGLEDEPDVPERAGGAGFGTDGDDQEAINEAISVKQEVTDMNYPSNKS
The experiment in a line: Inhibition of SIRT1 in Trichostatin A treated human HCT116 cells assessed as increase in acetylated p53 K382 level at 10 to 50 uM after 6 hrs by Western blot analysis. In a few lines:
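HCT116 cells were seeded at 400 000 per well, grown 24 h, then cotreated with 400 nM TSA and inhibitor (25 μM, or 10–50 μM) for 6 h at 37 °C. Cells were lysed in 4% SDS buffer, pH 7.4. 50 μg of lysate was resolved by 12% SDS-PAGE and blotted for acetyl-p53 K382 antibody, with β-actin as loading control. Detection was by ECL.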
(In general: Immunoblotting shows a protein as a band on a membrane.)

The test system of data set [11] is HCT-116. Briefly: Inhibition of anchorage-independent cell growth in human HCT116 cells assessed as reduction in colony formation incubated for 5 days followed by compound re-addition and measured after 9 to 11 days by nitro blue tetrazolium chloride-based soft agar colony formation assay. The format is functional. In a few lines:
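HCT116 cells were mixed at 500 cells/mL into 0.3% agar growth layer over a 0.6% agar base layer (McCoy's medium, 10% calf serum). Both layers held inhibitor at 2.5–50 μM final. Wells were run in triplicate at 37 °C. Inhibitor-containing growth layer was added again at day 5. At 9–11 days, nitro blue tetrazolium was added overnight and colonies were imaged and counted.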

Data set [12] is described as follows: Cytotoxicity against human HME1 cells after 72 hrs by CellTiter-Blue assay. The format is cell-based. In a few lines: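 Cells were seeded per well (HCT116 1000; MDA-MB-231, MDA-MB-468, NCI-H23, A549, SW948 2000; MCF7, BxPC-3, HME1 3000) and left 20 h at 37 °C. Inhibitor was added at 1–100 μM final for 72 h at 37 °C. CellTiter-Blue was then added for 4 h, and fluorescence was read at ex 560/em 590 nm.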

Data set [13] deals with SW948. Briefly: Growth inhibition of human SW948 cells after 72 hrs by CellTiter-Blue assay. The format is functional. The conditions noted are these: SW948, 72 h.
Data set [14] has as its target T4, NAD-dependent protein deacetylase sirtuin-1 (Homo sapiens, UniProt Q96EB6).
T4 sequence (Q96EB6 whole entry): T3 sequence (whole entry)
The experiment in a line: Inhibition of human SIRT1 deacetylase activity using acetylated H3K9 as substrate preincubated for 15 mins followed by substrate addition and measured after 3 mins by UV-HPLC analysis.

A word on the GI50: it is the concentration at which growth is held to half of that of the control. What is called IC50 is the concentration at which inhibition is half-maximal. Turning to `CCCCCCCCNC(=S)NCCCC[C@H](NC(=O)OCc1ccccc1)C(=O)Nc1ccccc1`, the concentration for 50% growth inhibition (GI50) in [1] was 26.1 µM; in data set [2] it was 27.2 µM; in data set [5] it was 58.9 µM; in data set [6], 42.6 µM; in [9], 72.4 µM; in data set [11] it was 7.4 µM. Besides, halving of growth in data set [13] (GI50) required 30 µM. Besides, the inhibition result in data set [3] was “Active”. Further, the Activity result in [4], in data set [8] and in data set [12] was “Non-Toxic” in each case. Also, the IC50 was found to be 0.061 µM in data set [7] and 11 µM in [14]. Also, in [10], the inhibition result was “inactive”.
On to `CCCCCCCCCCNC(=S)NCCCC[C@H](NC(=O)OCc1ccccc1)C(=O)Nc1ccccc1`, for which the GI50 in [1] came to 13.4 µM; in [2], 14.8 µM; in [5] it was 54.4 µM; in data set [6], 18.4 µM; in data set [9], 24.3 µM; in data set [11], 7 µM. The compound also showed a GI50 in [13] of 12.8 µM. Moreover, the inhibition entry in data set [3] is “Active”. The Activity entry in data set [4], in [8] and in data set [12] was “Non-Toxic” in each case. Besides, the IC50 in data set [7] was 0.15 µM; in data set [14] it was above 200 µM. Besides, in [10], the inhibition result is “inactive”.

The record behind these values is ChEMBL document CHEMBL4433206, “Novel Lysine-Based Thioureas as Mechanism-Based Inhibitors of Sirtuin 2 (SIRT2) with Anticancer Activity in a Colorectal Cancer Murine Model” (J Med Chem, 2019).
